Read-outs that look alike come from different tables or passages of the source.
Assays:
[1] = biological target: GluN1/GluN2B^ΔCTD receptors (Rattus norvegicus, UniProt P35439+Q00960); assay type: cell-based; conditions: for % potentiation of agonist-evoked current: 10 µM L-glutamate/10 µM glycine (Fig. 2B, 4B)
[2] = biological target: GluN1^ΔCTD/GluN2B receptors (Rattus norvegicus, UniProt P35439+Q00960); assay type: cell-based; conditions: 100 µM compound; 10 µM L-glutamate/10 µM glycine (Fig. 2C)
Procedure, shortened: (§1)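 Xenopus laevis oocytes were injected with GluN1a:GluN2 RNA at a 1:3 molar ratio (15-30 ng total; 10-20-fold more for CTD-deleted subunits) and kept in ND-96 at 17 °C for 1-5 days. TEVC was run at -60 mV in 116 mM NaCl, 2 mM KCl, 0.3 mM BaCl2, 5 mM HEPES, pH 7.4. […] Full-length controls came from the same batch and day; mean ± s.e.m.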

[3] = biological target: GluN1^ΔCTD/GluN2A receptors (Rattus norvegicus, UniProt P35439+Q00959); assay type: cell-based; conditions: for effect of GluN1 CTD-deletion on modulator activity at GluN2A receptors: vs GluN1^WT/GluN2A, GNE-8324 30 µM, PAS 100 µM, DQP-1105 50 µM, TCN-201 10 µM (Fig. 4E, 5G-I)
Procedure, shortened: as §1

[4] = biological target: GluN1/GluN2D^ΔCTD receptors (Rattus norvegicus, UniProt P35439+Q62645); assay type: cell-based
GluN1/GluN2D^ΔCTD receptors, sequence (Q62645 28-869 limits assumed, stated change not applied, other chains not shown): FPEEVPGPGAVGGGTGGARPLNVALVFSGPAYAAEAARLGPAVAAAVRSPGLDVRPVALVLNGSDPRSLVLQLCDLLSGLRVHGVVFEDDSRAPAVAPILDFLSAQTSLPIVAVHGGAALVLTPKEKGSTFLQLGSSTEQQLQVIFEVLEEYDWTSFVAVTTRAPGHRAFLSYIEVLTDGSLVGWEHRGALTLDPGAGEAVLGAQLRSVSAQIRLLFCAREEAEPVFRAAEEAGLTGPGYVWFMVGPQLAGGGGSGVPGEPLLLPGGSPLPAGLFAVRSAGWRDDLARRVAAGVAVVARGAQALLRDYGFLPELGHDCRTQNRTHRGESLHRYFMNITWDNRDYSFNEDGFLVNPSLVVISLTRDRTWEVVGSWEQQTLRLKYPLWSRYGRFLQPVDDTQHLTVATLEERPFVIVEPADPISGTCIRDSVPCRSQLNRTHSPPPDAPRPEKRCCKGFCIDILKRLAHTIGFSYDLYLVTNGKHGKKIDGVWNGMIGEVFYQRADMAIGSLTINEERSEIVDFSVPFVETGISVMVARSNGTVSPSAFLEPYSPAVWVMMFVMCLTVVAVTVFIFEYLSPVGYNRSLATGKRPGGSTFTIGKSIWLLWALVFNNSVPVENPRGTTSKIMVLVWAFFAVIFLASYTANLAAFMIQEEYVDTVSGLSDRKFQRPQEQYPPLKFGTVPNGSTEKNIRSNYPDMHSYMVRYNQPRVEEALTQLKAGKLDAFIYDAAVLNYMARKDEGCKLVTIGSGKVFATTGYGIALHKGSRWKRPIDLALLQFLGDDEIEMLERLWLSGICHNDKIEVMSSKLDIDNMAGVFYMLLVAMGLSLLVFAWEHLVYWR

[5] = biological target: GluN1/GluN2A^ΔCTD receptors (Rattus norvegicus, UniProt P35439+Q00959); assay type: cell-based
Procedure, shortened: as §1

GluN1/GluN2C receptors = GluN1/GluN2C receptors (Rattus norvegicus, UniProt P35439+Q00961); assay type: cell-based
GluN1/GluN2C receptors, sequence (Q00961 20-1237, other chains not shown): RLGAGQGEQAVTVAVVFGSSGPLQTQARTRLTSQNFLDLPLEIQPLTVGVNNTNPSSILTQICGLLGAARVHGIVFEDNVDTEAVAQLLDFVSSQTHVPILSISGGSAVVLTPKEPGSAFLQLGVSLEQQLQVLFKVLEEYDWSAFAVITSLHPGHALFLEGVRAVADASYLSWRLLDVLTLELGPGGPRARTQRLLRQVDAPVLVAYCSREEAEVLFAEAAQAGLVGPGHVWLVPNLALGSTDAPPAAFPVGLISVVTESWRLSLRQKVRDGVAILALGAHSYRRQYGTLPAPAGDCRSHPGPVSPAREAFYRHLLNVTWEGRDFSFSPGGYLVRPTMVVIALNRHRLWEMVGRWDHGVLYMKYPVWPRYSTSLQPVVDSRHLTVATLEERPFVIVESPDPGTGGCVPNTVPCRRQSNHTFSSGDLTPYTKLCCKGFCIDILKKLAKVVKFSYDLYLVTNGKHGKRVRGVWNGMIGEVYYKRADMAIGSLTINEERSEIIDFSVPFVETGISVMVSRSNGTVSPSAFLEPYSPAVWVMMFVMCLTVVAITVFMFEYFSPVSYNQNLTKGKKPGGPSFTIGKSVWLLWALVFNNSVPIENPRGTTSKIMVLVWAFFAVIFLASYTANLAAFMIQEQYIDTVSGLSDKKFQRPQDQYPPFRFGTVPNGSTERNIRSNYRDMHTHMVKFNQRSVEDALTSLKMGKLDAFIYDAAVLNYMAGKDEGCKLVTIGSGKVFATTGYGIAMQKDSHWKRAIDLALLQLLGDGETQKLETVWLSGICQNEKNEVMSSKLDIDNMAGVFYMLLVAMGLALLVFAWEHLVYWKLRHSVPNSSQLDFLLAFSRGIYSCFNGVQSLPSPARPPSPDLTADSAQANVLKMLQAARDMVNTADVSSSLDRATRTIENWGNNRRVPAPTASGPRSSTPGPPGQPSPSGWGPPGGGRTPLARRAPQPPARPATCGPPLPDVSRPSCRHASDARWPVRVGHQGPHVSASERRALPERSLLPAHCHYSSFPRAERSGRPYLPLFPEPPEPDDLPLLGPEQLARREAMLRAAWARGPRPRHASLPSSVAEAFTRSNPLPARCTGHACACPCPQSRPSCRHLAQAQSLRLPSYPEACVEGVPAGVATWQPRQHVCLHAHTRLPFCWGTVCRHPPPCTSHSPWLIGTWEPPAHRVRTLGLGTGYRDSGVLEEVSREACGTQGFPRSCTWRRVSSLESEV
Procedure, shortened: (§2)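 Oocytes expressed wild-type GluN1a/GluN2 receptors from 15-30 ng RNA (1:3 molar) and were held in ND-96 at 17 °C for 1-5 days. For Ca2+ chelation, 5 mM EGTA (50 nL) was injected 1-2 h before recording, with uninjected and water-injected oocytes as controls. TEVC was run at -60 mV in 116 mM NaCl, 2 mM KCl, 0.3 mM BaCl2, 5 mM HEPES (pH 7.4). […] Values are mean ± s.e.m.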

[6] = biological target: GluN1^ΔCTD/GluN2D receptors (Rattus norvegicus, UniProt P35439+Q62645); assay type: cell-based
GluN1^ΔCTD/GluN2D receptors, sequence (Q62645 28-1323, stated change not applied, other chains not shown): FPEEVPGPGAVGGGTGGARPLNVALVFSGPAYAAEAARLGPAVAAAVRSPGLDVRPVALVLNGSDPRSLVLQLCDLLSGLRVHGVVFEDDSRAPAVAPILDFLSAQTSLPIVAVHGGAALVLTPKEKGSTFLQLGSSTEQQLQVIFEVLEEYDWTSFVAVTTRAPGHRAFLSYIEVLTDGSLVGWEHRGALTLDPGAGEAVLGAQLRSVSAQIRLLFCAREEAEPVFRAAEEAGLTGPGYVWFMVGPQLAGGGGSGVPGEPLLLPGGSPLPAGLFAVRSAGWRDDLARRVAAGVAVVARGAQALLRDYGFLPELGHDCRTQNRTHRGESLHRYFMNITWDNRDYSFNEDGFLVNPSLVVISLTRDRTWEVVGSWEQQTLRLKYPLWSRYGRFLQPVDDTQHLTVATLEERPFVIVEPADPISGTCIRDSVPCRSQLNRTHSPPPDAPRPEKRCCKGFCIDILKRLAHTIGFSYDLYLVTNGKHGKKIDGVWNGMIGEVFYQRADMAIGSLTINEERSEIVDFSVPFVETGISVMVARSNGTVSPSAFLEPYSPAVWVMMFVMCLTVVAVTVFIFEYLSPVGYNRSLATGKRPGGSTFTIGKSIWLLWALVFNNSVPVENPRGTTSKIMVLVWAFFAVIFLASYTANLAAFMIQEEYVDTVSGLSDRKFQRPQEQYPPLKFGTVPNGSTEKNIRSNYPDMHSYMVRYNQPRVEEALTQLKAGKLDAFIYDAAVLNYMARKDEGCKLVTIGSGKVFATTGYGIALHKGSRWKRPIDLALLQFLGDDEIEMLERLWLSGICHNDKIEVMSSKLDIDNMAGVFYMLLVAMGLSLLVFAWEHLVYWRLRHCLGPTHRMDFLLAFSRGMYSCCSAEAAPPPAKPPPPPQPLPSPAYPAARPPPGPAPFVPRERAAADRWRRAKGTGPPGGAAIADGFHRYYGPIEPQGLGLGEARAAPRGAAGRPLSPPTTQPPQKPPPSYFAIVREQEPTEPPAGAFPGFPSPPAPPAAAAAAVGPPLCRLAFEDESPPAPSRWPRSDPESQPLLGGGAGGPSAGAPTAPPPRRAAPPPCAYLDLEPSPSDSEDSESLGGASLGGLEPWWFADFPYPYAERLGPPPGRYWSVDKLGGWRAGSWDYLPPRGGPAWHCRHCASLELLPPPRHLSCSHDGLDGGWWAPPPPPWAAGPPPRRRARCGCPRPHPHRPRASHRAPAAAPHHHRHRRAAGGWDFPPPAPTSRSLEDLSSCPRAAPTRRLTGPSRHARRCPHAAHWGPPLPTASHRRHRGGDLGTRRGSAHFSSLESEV
Procedure, shortened: (§3)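 Xenopus laevis oocytes were injected with GluN1a and GluN2 RNA at a 1:3 molar ratio. The CTD was removed by a stop codon at GluN1 838K or GluN2C 855K, and 10-20-fold more RNA than wild type was injected. Oocytes were kept in ND-96 at 17 °C for 1-5 days. TEVC was run at -60 mV in Ba2+ buffer (pH 7.4). […] Full-length receptors were run alternately on the same day and oocyte batch. Values are mean ± s.e.m.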

[7] = biological target: GluN1^ΔCTD/GluN2C receptors (Rattus norvegicus, UniProt P35439+Q00961); assay type: cell-based; conditions: 100 µM compound; 10 µM L-glutamate/10 µM glycine (Fig. 2C)
GluN1^ΔCTD/GluN2C receptors, sequence (Q00961 20-1237, stated change not applied, other chains not shown): as the sequence (Q00961 20-1237, other chains not shown) above
Procedure, shortened: as §1

[8] = test system: GluN1 CTD in neurons expressing GluN1-GFP, GluN2A and GluN1-mCherry; test: CTD-FRET; assay type: cell-based, rat; conditions: 75 µM compound, absence of agonists, imaged 10 min after application (Fig. 8)
Procedure, shortened: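 Rat primary hippocampal neurons were transfected at DIV 7-10 with ~2 µg total DNA (GluN1-GFP, GluN2A, GluN1-mCherry) by lipofection and imaged at 16-18 DIV in 0.87x HBSS, 5 mM HEPES, 1 mM glucose, 2.5 mM MgCl2, 0.5 mM CaCl2. Baseline and 10 min post-compound two-photon FLIM images were taken, each neuron imaged twice, compounds interleaved. Lifetimes were fit single-exponential and analysed blind; two preparations pooled.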

[9] = biological target: GluN1/GluN2C^ΔCTD receptors (Rattus norvegicus, UniProt P35439+Q00961); test: Two-electrode voltage clamp of GluN2C CTD-deleted receptors; assay type: cell-based
GluN1/GluN2C^ΔCTD receptors, sequence (Q00961 20-842, stated change not applied, other chains not shown): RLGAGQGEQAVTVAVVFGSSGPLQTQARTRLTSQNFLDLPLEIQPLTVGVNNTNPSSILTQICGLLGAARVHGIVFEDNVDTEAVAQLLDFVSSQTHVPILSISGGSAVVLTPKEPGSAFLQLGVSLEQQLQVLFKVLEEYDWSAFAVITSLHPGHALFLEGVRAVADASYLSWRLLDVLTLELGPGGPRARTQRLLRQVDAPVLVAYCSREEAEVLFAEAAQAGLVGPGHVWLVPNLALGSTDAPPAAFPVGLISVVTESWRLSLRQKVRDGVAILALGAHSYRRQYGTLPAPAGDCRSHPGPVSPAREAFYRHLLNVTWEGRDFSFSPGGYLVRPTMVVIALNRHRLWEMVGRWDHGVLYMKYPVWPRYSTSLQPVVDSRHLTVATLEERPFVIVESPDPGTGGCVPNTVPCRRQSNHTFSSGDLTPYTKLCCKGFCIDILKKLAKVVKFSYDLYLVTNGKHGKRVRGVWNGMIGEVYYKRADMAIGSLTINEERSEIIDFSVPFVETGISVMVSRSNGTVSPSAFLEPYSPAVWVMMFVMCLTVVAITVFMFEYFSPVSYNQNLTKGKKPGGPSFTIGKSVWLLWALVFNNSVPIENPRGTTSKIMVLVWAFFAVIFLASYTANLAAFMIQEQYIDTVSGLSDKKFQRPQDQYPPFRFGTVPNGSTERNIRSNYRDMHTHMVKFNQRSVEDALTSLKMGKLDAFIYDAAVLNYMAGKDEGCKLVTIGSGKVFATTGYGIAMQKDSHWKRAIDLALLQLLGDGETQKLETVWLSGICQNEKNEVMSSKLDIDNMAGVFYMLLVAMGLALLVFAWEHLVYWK
Procedure, shortened: as §3

GluN1/GluN2A receptors = GluN1/GluN2A receptors (Rattus norvegicus, UniProt P35439+Q00959); assay type: cell-based
Procedure, shortened: as §1

GluN1/GluN2D receptors = GluN1/GluN2D receptors (Rattus norvegicus, UniProt P35439+Q62645); assay type: cell-based
GluN1/GluN2D receptors, sequence (Q62645 28-1323, other chains not shown): as the sequence (Q62645 28-1323, stated change not applied, other chains not shown) above
Procedure, shortened: as §2

GluN1/GluN2B receptors = GluN1/GluN2B receptors (Rattus norvegicus, UniProt P35439+Q00960); assay type: cell-based
[10] = 100 µM compound, 10 µM L-glutamate/10 µM glycine (Fig. 2C)
[11] = 100 µM compound, 10 µM L-glutamate/10 µM glycine (Fig. 2B, 5A)
[12] = 10 µM FSK and 1 mM IBMX for 10 minutes, 50 µM UBP684, 100 µM PS (Fig. 7B, C)
[13] = 100 µM compound, control cells for U73122 experiment (Fig. 6J)
[14] = 10 µM compound, 10 µM L-glutamate/10 µM glycine (Fig. 4D)
[15] = 10 µM compound, 10 µM L-glutamate/10 µM glycine (Fig. 5C)
[16] = 30 µM compound, 10 µM L-glutamate/10 µM glycine (Fig. 4A, 5B)
[17] = 10 µM compound, 10 µM L-glutamate/10 µM glycine (Fig. 5D-F)
[18] = 10 µM compound, 10 µM L-glutamate/10 µM glycine, GluN2A^WT (Fig. 5D-F)
[19] = 30 µM compound, vs WT (Fig. 5B)

Molecule: 5-Pregnen-3β-ol-20-onesulphate [PS]
- % potentiation of agonist-evoked current ([1]; 100 µM compound): 74 ± 10%
- % potentiation of agonist-evoked current [2]: 156 ± 25%
- % potentiation of agonist-evoked current [3, 10]: 32 ± 4%
- IC50 ([4]; 10 µM L-glutamate/10 µM glycine (Fig. 3)): 76.7 ± 19.1%
- % inhibition of agonist-evoked current [4, 11]: 49 ± 8%
- effect of PKC activation by PMA on PAM activity ([5]; 2 µM PMA for 10 minutes, 50 µM UBP684, 100 µM PS (Fig. 7G, H)): significantly increased
- % inhibition of agonist-evoked current [5, 11]: 23 ± 4%
- modulation in dose-response experiment ([5]; all doses, the lowest being 3 µM, 10 µM L-glutamate/10 µM glycine (Fig. 3)): NAM activity at all doses
- effect of EGTA injection on potentiation/modulation (GluN1/GluN2C receptors; 5 mM EGTA injected vs controls (Fig. 6C, G)): no significant effect
- % inhibition of agonist-evoked current [6, 10]: 45 ± 6%
- % inhibition of agonist-evoked current [7]: 66 ± 5%
- change of GluN1-GFP fluorescence lifetime (movement of the GluN1 CTD) [8]: did not affect
- % inhibition of agonist-evoked current [9, 11]: 89 ± 2%
- effect of PKA activation on % potentiation (GluN1/GluN2A receptors; [12]): unchanged
- % potentiation of agonist-evoked current (GluN1/GluN2A receptors; [13]): 45 ± 3%
- effect of EGTA injection on modulation (GluN1/GluN2A receptors; 5 mM EGTA injected vs controls (Fig. 6E)): no significant effect
- IC50 (GluN1/GluN2D receptors; 10 µM L-glutamate/10 µM glycine, WT GluN1/GluN2D (Fig. 3)): 149.8 ± 18.0%
- effect of EGTA injection on potentiation/modulation (GluN1/GluN2D receptors; 5 mM EGTA injected vs controls (Fig. 6D, H)): no significant effect
- effect of PKC activation by PMA on PAM activity (GluN1/GluN2B receptors; 2 µM PMA for 10 minutes, 50 µM UBP684, 100 µM PS (Fig. 7E, F)): unaffected
- effect of PKA activation on % potentiation (GluN1/GluN2B receptors; [12]): unchanged
- % potentiation of agonist-evoked current (GluN1/GluN2B receptors; [13]): 82 ± 10%
- effect of EGTA injection on modulation (GluN1/GluN2B receptors; 5 mM EGTA injected vs controls (Fig. 6F)): no significant effect

Molecule: COc1ccc(OCC2c3cc(OC)c(OC)cc3CCN2C(=O)c2cccc(Cl)c2)cc1 (stereo not drawn) [CIQ]
- % potentiation of agonist-evoked current [4, 14]: 48 ± 5%
- % potentiation of agonist-evoked current (GluN1/GluN2C receptors; 10 µM compound, 10 µM L-glutamate/10 µM glycine, GluN2C^WT (Fig. 4D)): 89 ± 8%
- effect of GluN1 CTD-deletion on PAM activity ([6]; 10 µM compound, vs wild-type GluN1/GluN2D (Fig. 4F)): significantly reduced
- % potentiation of agonist-evoked current [9, 14]: 113 ± 13%
- % potentiation of agonist-evoked current (GluN1/GluN2D receptors; 10 µM compound, 10 µM L-glutamate/10 µM glycine, GluN2D^WT (Fig. 4D)): 72 ± 11%

Molecule: Cc1ccc2[nH]c(=O)c(C3=NN(C(=O)CCC(=O)O)C(c4ccc(Br)cc4)C3)c(-c3ccccc3)c2c1 (stereo not drawn) [DQP-1105]
- effect of GluN1 CTD-deletion on modulator activity at GluN2A receptors [3]: did not observe any effect
- % inhibition of agonist-evoked current [4, 15]: 97 ± 2%
- % inhibition of agonist-evoked current ([5]; 50 µM compound, 10 µM L-glutamate/10 µM glycine (Fig. 5C)): 82 ± 4%
- % inhibition of agonist-evoked current (GluN1/GluN2C receptors; 10 µM compound, 10 µM L-glutamate/10 µM glycine, WT (Fig. 5C)): 69 ± 2%
- % inhibition of agonist-evoked current [9, 15]: 79 ± 4%
- % inhibition of agonist-evoked current (GluN1/GluN2A receptors; 50 µM compound, 10 µM L-glutamate/10 µM glycine, WT (Fig. 5C)): 39 ± 3%
- % inhibition of agonist-evoked current (GluN1/GluN2D receptors; 10 µM compound, 10 µM L-glutamate/10 µM glycine, GluN2D^WT (Fig. 5C)): 87 ± 1%

Molecule: CCN(Cc1cc(=O)n2c3c(sc2n1)CCC3)c1ccc(F)cc1 [GNE-8324]
- effect of GluN1 CTD-deletion on modulator activity at GluN2A receptors [3]: unaffected
- % inhibition of agonist-evoked current [5, 16]: 11 ± 2%
- % potentiation of agonist-evoked current (GluN1/GluN2A receptors; 30 µM compound, 10 µM L-glutamate/10 µM glycine, GluN2A^WT (Fig. 4A)): 35 ± 4%

Molecule: Cc1ncc(CNC(=O)c2cnc(CNS(=O)(=O)c3ccc(F)c(Cl)c3)cn2)s1 [MPX-004]
- % inhibition of agonist-evoked current [5, 17]: 29 ± 13%
- % inhibition of agonist-evoked current (GluN1/GluN2A receptors; [18]): 75 ± 8%

Molecule: Cc1ncc(CNC(=O)c2cnc(CNS(=O)(=O)c3ccc(F)c(F)c3)c(C)n2)s1 [MPX-007]
- % inhibition of agonist-evoked current [5, 17]: 36 ± 6%
- % inhibition of agonist-evoked current (GluN1/GluN2A receptors; [18]): 77 ± 9%

Molecule: CC(=O)[C@H]1CC[C@H]2[C@@H]3CC[C@@H]4C[C@H](OS(=O)(=O)O)CC[C@]4(C)[C@H]3CC[C@]12C [PAS, 5β-pregnan-3α-ol-20-onesulphate]
- % inhibition of agonist-evoked current ([1]; 100 µM compound, 10 µM L-glutamate/10 µM glycine (Fig. 5A)): 76 ± 3%
- effect of GluN1 CTD-deletion on modulator activity at GluN2A receptors [3]: did not observe any effect
- % inhibition of agonist-evoked current [4, 11]: 85 ± 5%
- % inhibition of agonist-evoked current [5, 11]: 89 ± 2%
- % inhibition of agonist-evoked current [9, 11]: 93 ± 1%
- % inhibition of agonist-evoked current (GluN1/GluN2A receptors; 100 µM compound, 10 µM L-glutamate/10 µM glycine, GluN2A^WT (Fig. 5A)): 61 ± 3%
- % inhibition of agonist-evoked current (GluN1/GluN2B receptors; 100 µM compound, 10 µM L-glutamate/10 µM glycine, GluN2B^WT (Fig. 5A)): 67 ± 1%

Molecule: COC(=O)c1ccc(C2C(C(C)=O)=C(O)C(=O)N2CCc2c(C)[nH]c3ccccc23)cc1 (stereo not drawn) [PYD-106]
- % potentiation of agonist-evoked current (GluN1/GluN2C receptors; 30 µM compound, 10 µM L-glutamate/10 µM glycine, GluN2C^WT (Fig. 4C)): 64 ± 4%
- % potentiation of agonist-evoked current ([9]; 30 µM compound, 10 µM L-glutamate/10 µM glycine (Fig. 4C)): 21 ± 3%

Molecule: NCCCNCCCCNCCCN [Spermine]
- % potentiation of agonist-evoked current ([1]; 100 µM compound): 57 ± 5%

Molecule: O=C(NNC(=O)c1ccc(CNS(=O)(=O)c2ccc(F)c(Cl)c2)cc1)c1ccccc1 [TCN-201]
- effect of GluN1 CTD-deletion on modulator activity at GluN2A receptors [3]: did not observe any effect
- % inhibition of agonist-evoked current [5, 17]: 53 ± 5%
- % inhibition of agonist-evoked current (GluN1/GluN2A receptors; [18]): 82 ± 2%

Molecule: O=C(O)c1cc2cc(/C=C/c3ccccc3[N+](=O)[O-])ccc2cc1O [UBP792]
- effect of GluN2B CTD-deletion on NAM activity [1, 19]: did not display a significant effect
- % inhibition of agonist-evoked current ([4]; 30 µM compound, 10 µM L-glutamate/10 µM glycine (Fig. 5B)): 68 ± 7%
- % inhibition of agonist-evoked current [5, 16]: 64 ± 6%
- effect of GluN2C CTD-deletion on NAM activity [9, 19]: did not display a significant effect
- % inhibition of agonist-evoked current (GluN1/GluN2A receptors; 30 µM compound, 10 µM L-glutamate/10 µM glycine, WT (Fig. 5B)): 22 ± 8%
- % inhibition of agonist-evoked current (GluN1/GluN2D receptors; 30 µM compound, 10 µM L-glutamate/10 µM glycine, wild-type (Fig. 5B)): 86 ± 1%

Source: paper PMC7058367 (Biochemical pharmacology, 2018)
